# Source: ChEMBL document CHEMBL1221409, “Antioxidant and anti-inflammatory phenylpropanoid derivatives from Calamus quiquesetinervius” (J Nat Prod, 2010)
# Experiments:
# [1] = tested on: Radical scavenging activity; test: Antioxidant activity assessed as DPPH radical scavenging activity after 30 mins by ELISA reader; assay type: functional
# In short: (§1)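 Radical scavenging was tested with Trolox and quercetin as positive controls. Values are from three replicates, reported as means ± SD and expressed as IC50.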
# [2] = Antioxidant activity assessed as hydroxyl radical scavenging activity by chemiluminescence analysis; assay type: functional; in short: as §1
# [3] = Antioxidant activity assessed as superoxide radical scavenging activity by chemiluminescence analysis; assay type: functional
# In short: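 Superoxide (·O2−) scavenging was tested with Trolox and quercetin as positive controls. Values are from three replicates, reported as means ± SD.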
# RAW264.7 = test: Antiinflammatory activity against LPS-stimulated mouse RAW264.7 cells assessed as inhibition of NO production after 24 hrs; assay type: functional, cell-based; settings: RAW264.7, 24 h
# In short: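 RAW 264.7 macrophages were stimulated with LPS in the presence of the test agent for 24 h. Inhibition of NO production was expressed as IC50, with quercetin as the reference.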
# [4] = Cytotoxicity against mouse RAW264.7 cells assessed as cell viability upto 100 uM by MTS assay; assay type: cell-based; settings: read-out: Activity
# In short: (§2)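 RAW 264.7 cells were incubated 24 h with the agent at various concentrations up to 100 µM, with or without LPS in the medium. Cell viability was read by MTS assay.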
# [5] = Cytotoxicity against LPS-stimulated mouse RAW264.7 cells assessed as cell viability upto 100 uM by MTS assay; assay type: cell-based; settings: LPS-stimulated RAW264.7 cells, read-out: Activity; in short: as §2
SMILES,IC50 [1] [µM],IC50 [2] [µM],IC50 [3] [µM],IC50 (RAW264.7) [µM],viability [4] [%],viability [5] [%]
COc1cc(/C=C/C(=O)OC[C@H]2O[C@@](CO)(O[C@H]3O[C@H](CO)[C@@H](OC(=O)/C=C/c4ccc(O)c(OC)c4)[C@H](O)[C@H]3O)[C@@H](OC(=O)/C=C/c3ccc(O)c(OC)c3)[C@@H]2O)ccc1O,62.5,6.8,> 200,78.1,> 90,> 90
COc1cc(/C=C/C(=O)OC[C@H]2O[C@@](CO)(O[C@H]3O[C@H](COC(C)=O)[C@@H](OC(=O)/C=C/c4ccc(O)c(OC)c4)[C@H](O)[C@H]3O)[C@@H](OC(=O)/C=C/c3ccc(O)c(OC)c3)[C@@H]2O)ccc1O,99.6,7.4,> 200,60.3,> 90,> 90
COc1cc(/C=C/C(=O)OC[C@H]2O[C@@](CO)(O[C@H]3O[C@H](CO)[C@@H](OC(=O)/C=C/c4ccc(O)c(OC)c4)[C@H](O)[C@H]3OC(C)=O)[C@@H](OC(=O)/C=C/c3ccc(O)c(OC)c3)[C@@H]2O)ccc1O,69.1,3.6,184,42.1,> 90,> 90
COc1cc(/C=C/C(=O)OC[C@H]2O[C@@](CO)(O[C@H]3O[C@H](COC(C)=O)[C@@H](OC(=O)/C=C/c4ccc(O)cc4)[C@H](O)[C@H]3O)[C@@H](OC(=O)/C=C/c3ccc(O)c(OC)c3)[C@@H]2O)ccc1O,64.4,8.4,> 200,9.5,> 90,> 90
COc1cc(/C=C/C(=O)OC[C@H]2O[C@@](CO)(O[C@H]3O[C@H](CO)[C@@H](OC(=O)/C=C/c4ccc(O)cc4)[C@H](O)[C@H]3OC(C)=O)[C@@H](OC(=O)/C=C/c3ccc(O)c(OC)c3)[C@@H]2O)ccc1O,68.4,5.5,> 200,9.2,> 90,> 90
COc1cc(C2Oc3c(OC)cc(/C=C/C=O)cc3C2COC(=O)c2ccc(O)cc2)ccc1O (configuration not stated),> 100,19.1,> 200,69,> 90,> 90
CCO[C@H](c1ccc(O)c(OC)c1)[C@H](COC(=O)c1ccc(O)cc1)Oc1ccc(/C=C/COC(=O)c2ccc(O)cc2)cc1OC (relative stereo) [QUIQUESETINERVIUSIN C],> 100,16.6,> 200,95.7,> 90,> 90
O=c1c(O)c(-c2ccc(O)c(O)c2)oc2cc(O)cc(O)c12 [QUERCETIN],–,–,–,34.5,–,–
COc1cc([C@H]2Oc3c(OC)cc(/C=C/COC(=O)c4ccc(O)cc4)cc3[C@@H]2COC(=O)c2ccc(O)cc2)ccc1O [QUIQUESETINERVIUSIN A],–,23.7,> 200,23.4,> 90,> 90
COc1cc([C@H]2Oc3c(OC)cc(/C=C/COC(=O)c4ccc(O)cc4)cc3[C@@H]2COC(=O)c2ccc(O)cc2)cc(OC)c1O [QUIQUESETINERVIUSIN B],–,25.7,> 200,223,> 90,> 90
COc1cc([C@H](O)[C@H](CO)Oc2c(OC)cc(-c3cc(=O)c4c(O)cc(O)cc4o3)cc2OC)ccc1O [SALCOLIN B],> 100,13.3,> 200,29.5,> 90,> 90
Cc1c(C)c2c(c(C)c1O)CCC(C)(C(=O)O)O2 (configuration not stated) [TROLOX],32.9,4.31,25.3,–,–,–
